In ChEMBL document CHEMBL4622964, “Designing Dihydrofolate Reductase Inhibitors as X-ray Radiosensitizers to Reverse Radioresistance of Cervical Cancer” (ACS Med Chem Lett, 2020):
pIC50: −log10 of the molar value. Calls of active or inactive are those of the source. The rule behind the calls is not given here.

Key:
[1] = Toxicity in BALB/c mouse xenografted with human HeLa cells assessed as liver damage at 4 mg/kg, iv administered for every 3 days for 21 days and measured after 24 hrs post last dose by H and E staining based light microscopic analysis; type: organism-based; details: in vivo
Procedure, shortened: (§1)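 HeLa-tumor-bearing nude mice dosed at 4 mg/kg iv every 3 days for 21 days, alone or with X-rays; euthanized 24 h after last injection; heart, liver, lungs, kidneys and spleen sectioned and stained with H&E.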

[2] = Toxicity in BALB/c mouse xenografted with human HeLa cells assessed as heart damage at 4 mg/kg, iv administered for every 3 days for 21 days and measured after 24 hrs post last dose in presence of 4 Gy X-ray irradiation by H and E staining based light microscopic analysis; type: organism-based; details: in vivo; procedure, shortened: as §1
[3] = Toxicity in BALB/c mouse xenografted with human HeLa cells assessed as kidney damage by measuring effect on uric acid level at 4 mg/kg, iv administered every 3 days for 21 days in presence of 4 Gy X-ray irradiation; type: organism-based; details: in vivo
Procedure, shortened: (§2)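 HeLa xenograft nude mice dosed at 4 mg/kg iv every 3 days over 21 days, alone or with X-rays; blood collected 24 h after last injection for serum biochemistry: ALT, AST (liver), BUN and uric acid (kidney).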

HeLa [4] = assay: Inhibition of cell migration in human HeLa cells assessed as reduction in migration velocity at 1 uM after 24 hrs by phase contrast microscopic analysis; type: functional, cell-based
Procedure, shortened: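 Wound-healing scratch assay on HeLa monolayers, compound with or without 4 Gy X-rays; wound closure recorded by phase-contrast microscopy at set times; migrated cells counted manually; mean ± SD of three independent experiments.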

[5] = Toxicity in BALB/c mouse xenografted with human HeLa cells assessed as kidney damage by measuring effect on BUN level at 4 mg/kg, iv administered every 3 days for 21 days; type: organism-based; details: in vivo; procedure, shortened: as §2
[6] = Toxicity in BALB/c mouse xenografted with human HeLa cells assessed as kidney damage by measuring effect on uric acid level at 4 mg/kg, iv administered every 3 days for 21 days; type: organism-based; details: in vivo; procedure, shortened: as §2
[7] = Toxicity in BALB/c mouse xenografted with human HeLa cells assessed as lung damage at 4 mg/kg, iv administered for every 3 days for 21 days and measured after 24 hrs post last dose by H and E staining based light microscopic analysis; type: organism-based; details: in vivo; procedure, shortened: as §1
[8] = Toxicity in BALB/c mouse xenografted with human HeLa cells assessed as liver damage by measuring effect on ALT level at 4 mg/kg, iv administered every 3 days for 21 days; type: organism-based; details: in vivo; procedure, shortened: as §2
HeLa [9] = assay: Induction of mitochondrial dysfunction in human HeLa cells assessed as increase in mitochondrial fission at 1 uM after 24 hrs in presence of 4 Gy X-ray irradiation by DAPI staining based fluorescence microscopic analysis; type: functional, cell-based
Procedure, shortened: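 HeLa cells treated with 1 μM compound, without or with 4 Gy X-rays; mitochondrial morphology imaged by fluorescence microscopy after MitoTracker and DAPI co-staining.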

[10] = Toxicity in BALB/c mouse xenografted with human HeLa cells assessed as liver damage by measuring effect on ALT level at 4 mg/kg, iv administered every 3 days for 21 days in presence of 4 Gy X-ray irradiation; type: organism-based; details: in vivo; procedure, shortened: as §2
HeLa [11] = assay: Induction of mitochondrial dysfunction in human HeLa cells assessed as change in mitochondrial membrane potential at 1 uM incubated for 24 hrs by JC1 staining based flow cytometry (reference value: 1.3%); type: functional
Procedure, shortened: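 Mitochondrial membrane potential was assessed by JC-1 flow cytometry in HeLa cells treated at 1 μM without or with 4 Gy X-rays. Green fluorescence gives the proportion of cells with lost ΔΨm.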

HeLa [12] = assay: Antimigratory activity in human HeLa cells assessed as inhibition of cell migration at 1 uM after 24 hrs by wound healing assay relative to control; type: functional; details: read-out: INH
Procedure, shortened: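 Wound-healing scratch assay in HeLa cells. Cells were treated without or with 4 Gy X-rays, and wound closure was imaged by phase-contrast microscopy at the indicated times. Migrated cells were counted manually. Mean ± SD of three independent experiments.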

[13] = Toxicity in BALB/c mouse xenografted with human HeLa cells assessed as liver damage by measuring effect on AST level at 4 mg/kg, iv administered every 3 days for 21 days in presence of 4 Gy X-ray irradiation; type: organism-based; details: in vivo; procedure, shortened: as §2
[14] = Toxicity in BALB/c mouse xenografted with human HeLa cells assessed as kidney damage at 4 mg/kg, iv administered for every 3 days for 21 days and measured after 24 hrs post last dose in presence of 4 Gy X-ray irradiation by H and E staining based light microscopic analysis; type: organism-based; details: in vivo; procedure, shortened: as §1
HeLa [15] = assay: Induction of apoptosis in human HeLa cells assessed as caspase-3 activation at 1 uM using Ac-DEVD-AMC as substrate after 12 hrs by fluorescence based assay relative to control; type: functional
Procedure, shortened: (§3)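 Caspase-3 and caspase-8 activities were measured in HeLa cells after 12 h at 1 μM, without or with 4 Gy X-rays. Mean ± SD of three independent experiments.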

HeLa [16] = assay: Induction of apoptosis in human HeLa cells assessed as caspase-3 activation at 1 uM using Ac-DEVD-AMC as substrate after 12 hrs in presence of 4 Gy X-ray radiation by fluorescence based assay relative to control; type: functional; procedure, shortened: as §3
[17] = Cytotoxicity against human Ect1 cells assessed as reduction in cell viability by MTT assay; type: cell-based
Procedure, shortened: (§4)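 MTT viability assay in Ect1/E6E7 normal ectocervical epithelial cells, with the test agent alone (0 Gy) or combined with 4 Gy X-rays. IC50 values are in μM.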

HeLa [18] = assay: Induction of cell cycle arrest in human HeLa cells assessed as accumulation at S phase at 1 uM after 48 hrs by propidium iodide staining based flow cytometric analysis (reference value: 41.6%); type: functional
HeLa [19] = assay: Ratio of IC50 for antiproliferative activity against human HeLa cells assessed as reduction in cell viability incubated for 12 hrs to IC50 for antiproliferative activity against human HeLa cells assessed as reduction in cell viability preincubated for 12 hrs followed by 4 Gy irradiation and measured after 60 hrs by MTT assay; type: functional
Procedure, shortened: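 MTT viability assay in HeLa cancer cells, with the test agent alone (0 Gy) or combined with 4 Gy X-rays. IC50 values are in μM. Sensitivity enhancement ratio = IC50(0 Gy)/IC50(4 Gy).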

[20] = Cytotoxicity against human Ect1 cells assessed as reduction in cell viability in presence of 4 Gy irradiation by MTT assay; type: cell-based; details: light or radiation study; procedure, shortened: as §4
[21] = Safety index, ratio of IC50 for cytotoxicity against human Ect1/E6E7 cells assessed as reduction in cell viability in presence of 4 Gy irradiation by MTT assay to antiproliferative activity against human HeLa cells assessed as reduction in cell viability preincubated for 12 hrs followed by 4 Gy irradiation and measured after 60 hrs by MTT assay; type: toxicity, cell-based; details: Ect1/E6E7 cells versus HeLa cells, read-out: Ratio IC50
Procedure, shortened: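 MTT viability assay on Ect1/E6E7 normal ectocervical cells and HeLa cells, with 0 or 4 Gy X-rays. SER = IC50(0 Gy)/IC50(4 Gy) in the same line; safe index SI4 = IC50 Ect1/E6E7 + 4 Gy divided by IC50 HeLa + 4 Gy.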

[22] = Toxicity in BALB/c mouse xenografted with human HeLa cells assessed as liver damage at 4 mg/kg, iv administered for every 3 days for 21 days and measured after 24 hrs post last dose in presence of 4 Gy X-ray irradiation by H and E staining based light microscopic analysis; type: organism-based; details: in vivo; procedure, shortened: as §1

## Nc1nc(N)c2nc3c(nc2n1)-c1cccc2cccc-3c12
[1]
  Activity: Non-Toxic
[2]
  Activity: Non-Toxic
[3]
  Activity: Non-Toxic
HeLa [4]
  inhibition: Active
[5]
  Activity: Non-Toxic
[6]
  Activity: Non-Toxic
[7]
  Activity: Non-Toxic
[8]
  Activity: Non-Toxic
HeLa [9]
  Activity: Active
[10]
  Activity: Non-Toxic
HeLa [11]
  Activity: 6.8%
HeLa [12]
  inhibition at 1 µM: 46%
[13]
  Activity: Non-Toxic
[14]
  Activity: Non-Toxic
HeLa [15]
  Activity: 121%
HeLa [16]
  Activity: 150%
[17]
  pIC50: 5.16
HeLa [18]
  Activity: 29.2%
HeLa [19]
  Ratio IC50: 3.3
[20]
  pIC50: 5.51
[21]
  selectivity ratio at 60 h: 4.8
[22]
  Activity: Non-Toxic
